29 compounds from ChEMBL document CHEMBL4765374, “8-Alkynyl-3-nitroimidazopyridines display potent antitrypanosomal activity against both T. b. brucei and cruzi” (Eur J Med Chem, 2020) can be followed below.

Data set [1] concerns Trypanosoma brucei brucei. Put plainly: […] activity against Trypanosoma brucei brucei AnTat 1.9 measured after 74 hrs by Alamar blue assay. The class given is functional, organism-based. To be noted: AnTat 1.9, 74 h. A digest of the protocol: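 Bloodstream T. b. brucei AnTat 1.9 grown at 37 °C, 5% CO₂ in MEM with Earle's salts plus mercaptoethanol, L-cysteine, bathocuproine sulfate and 20% heat-inactivated horse serum. Seeded at 2000 parasites/100 µL and exposed in duplicate to compounds in DMSO for 69 h. Alamar Blue then added for 5 h, fluorescence read at ex 530/em 590 nm. EC50 by nonlinear regression from three independent experiments.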
(In general: Resazurin is reduced to fluorescent resorufin, in cell work by metabolically active cells.)

Data set [2] concerns Leishmania donovani. Nature of the data set: Antileishmanial activity against Leishmania donovani MHOM/IN/00/DEVI promastigotes assessed as inhibition of metabolic activity measured after 72 hrs by MTT assay. The class given is functional, organism-based. The procedure, abridged: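 L. donovani MHOM/IN/00/DEVI promastigotes grown in Schneider's medium with 20% FCS at 27 °C. Log-phase parasites at 10⁶/mL were exposed in duplicate to serial compound concentrations in DMSO (final <0.5%) for 72 h at 27 °C. MTT was added for 4 h and absorbance read at 570 nm. EC50 from non-linear regression, mean of at least three independent experiments.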
For orientation: Tetrazolium assays rely on reduction of a dye to a coloured formazan, in cell work by metabolically active cells.

The nature of data set [3]: Solubility of the compound in aqueous medium at highest dose. The class given is physicochemical. The conditions noted are these: buffer.
The nature of data set [4]: Cytotoxicity against human HepG2 cells assessed as reduction in cell viability after 72 hrs by MTT assay. The class given is cell-based.
The nature of data set [5]: Selectivity index, ratio of CC50 for human HepG2 cells to EC50 for Trypanosoma brucei brucei AnTat 1.9. The class given is toxicity. The conditions noted are these: read-out: Selectivity Index.
A short description of data set [6]: Selectivity index, ratio of CC50 for cytotoxicity against human HepG2 cells to EC50 for antileishmanial activity against Leishmania donovani MHOM/IN/00/DEVI promastigotes. To be noted: read-out: Selectivity Index. The class given is toxicity, cell-based.
Data set [7] has as its system THP-1. Put plainly: Cytotoxicity against human THP-1 cells assessed as reduction in cell viability after 72 hrs by MTT assay. The class given is functional. A digest of the protocol: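 THP-1 cells at 5×10⁴ cells/mL in complete RPMI were exposed in duplicate to compounds in DMSO (final <0.5%) for 72 h at 37 °C. MTT at 0.5 mg/mL for 2 h, formazan dissolved in DMSO, absorbance read at 570 nm with 630 nm reference. CC50 from the dose-response curve, mean of three independent experiments.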

The structures appear in SMILES notation.

With `O=[N+]([O-])c1c(CS(=O)(=O)c2ccccc2)nc2c(Br)cc(Br)cn12`, the EC50 is 2900 nM in data set [1] and 1800 nM in data set [2]. The solubility result in data set [3] is on record as “Insoluble”. In data set [4], the CC50 at 72 h is greater than 31000 nM.

Regarding `O=[N+]([O-])c1c(CS(=O)(=O)c2ccccc2)nc2c(-c3ccncc3)cc(Cl)cn12`, the figures for the EC50 in data set [1] and in data set [2] were 250 nM and 1200 nM, respectively. Moreover, the CC50 at 72 h in data set [4] was greater than 50000 nM.

Regarding `O=[N+]([O-])c1c(CS(=O)(=O)c2ccccc2)nc2c(Sc3ccc(Cl)cc3)cc(Cl)cn12`, the EC50 came to 1300 nM in data set [1] and 1000 nM in data set [2]. For the same compound, in data set [5], the selectivity ratio is greater than 76.9.

Turning to `COc1cccc(C#Cc2cc(Cl)cn3c([N+](=O)[O-])c(CS(=O)(=O)c4ccccc4)nc23)c1`, the solubility result in data set [3] is given as “Insoluble”. The CC50 at 72 h in data set [4] is greater than 3900 nM.

As to `CC(O)C#Cc1cc(Cl)cn2c([N+](=O)[O-])c(CS(=O)(=O)c3ccccc3)nc12` (stereo unspecified), the concentration giving a half-maximal response (EC50) in data set [1] stood at 40 nM; in data set [2] it was 4700 nM. Also, the CC50 at 72 h in data set [4] amounted to 44200 nM. The values for the selectivity ratio in data set [6] and in data set [5] were 9.4 and 1100, respectively.

On to `COc1ccc(C#Cc2cc(Cl)cn3c([N+](=O)[O-])c(CS(=O)(=O)c4ccccc4)nc23)cc1`, for which the solubility result in data set [3] is “Insoluble”. The CC50 at 72 h in data set [4] is greater than 3900 nM.

`O=[N+]([O-])c1c(CS(=O)(=O)c2ccccc2)nc2c(C#Cc3ccc(CO)cc3)cc(Cl)cn12`: the results for the EC50 in data set [1] and in data set [2] were 160 nM and 1600 nM, respectively. For the same compound, the solubility result in data set [3] is “Insoluble”. The CC50 at 72 h in data set [4] was greater than 15600 nM. In addition, the selectivity ratio in data set [6] was greater than 9.8; in data set [5], greater than 97.5.

For the compound `O=[N+]([O-])c1c(CS(=O)(=O)c2ccccc2)nc2c(C#CCOc3ccccc3)cc(Cl)cn12`, the concentration for a half-maximal effect (EC50) in data set [1] came out at 160 nM; in data set [2], 1300 nM. The CC50 at 72 h in data set [4] was found to be 8400 nM. The selectivity ratio was found to be 6.5 in data set [6] and 52.5 in data set [5].

Consider `O=[N+]([O-])c1c(CS(=O)(=O)c2ccccc2)nc2c(C#Cc3ccccc3)cc(Cl)cn12`, for which the solubility entry in data set [3] was “Insoluble”. The CC50 at 72 h in data set [4] is greater than 3900 nM.

Turning to `O=[N+]([O-])c1c(CS(=O)(=O)c2ccccc2)nc2c(C#Cc3cccs3)cc(Cl)cn12`, in data set [3], the solubility entry is on record as “Insoluble”. For the same compound, in data set [4], the CC50 at 72 h is greater than 3900 nM.

As to `O=[N+]([O-])c1c(CS(=O)(=O)c2ccccc2)nc2c(C#Cc3cccc(F)c3)cc(Cl)cn12`, the solubility result in data set [3] was “Insoluble”. The CC50 at 72 h in data set [4] is greater than 3900 nM.

Take `O=[N+]([O-])c1c(CS(=O)(=O)c2ccccc2)nc2c(C#CCO)cc(Cl)cn12`: the EC50 in data set [1] amounted to 120 nM; in data set [2], 3900 nM. Besides, in data set [4], the 50% cytotoxic concentration (CC50) at 72 h is 10100 nM. Further, the selectivity ratio in data set [6] came to 2.6; in data set [5], 84.2.

Regarding `CC(O)(C#Cc1cc(Cl)cn2c([N+](=O)[O-])c(CS(=O)(=O)c3ccccc3)nc12)c1ccccc1` (stereo unspecified), the values for the EC50 in data set [1] and in data set [2] were 130 nM and 1000 nM, respectively. For the same compound, in data set [4], the CC50 at 72 h is 18800 nM. Besides, the selectivity ratio was 18.8 in data set [6] and greater than 145 in data set [5].

Regarding `O=[N+]([O-])c1c(CS(=O)(=O)c2ccccc2)nc2c(C#CC3(O)CCCCC3)cc(Cl)cn12`, the EC50 in data set [1] was 100 nM; in data set [2], 1000 nM. In addition, in data set [3], the solubility entry is “Insoluble”. For the same compound, the CC50 at 72 h in data set [4] is greater than 25000 nM. Moreover, the selectivity ratio in data set [6] is greater than 25; in data set [5], greater than 250.

Take `O=[N+]([O-])c1c(CS(=O)(=O)c2ccccc2)nc2c(C#Cc3ccccc3F)cc(Cl)cn12`: in data set [3], the solubility result was “Insoluble”. In data set [4], the CC50 at 72 h is greater than 3900 nM.

As for `O=[N+]([O-])c1c(CS(=O)(=O)c2ccccc2)nc2c(C#CC3(O)CCCC3)cc(Cl)cn12`, the EC50 in data set [1] came to 100 nM; in data set [2] it was 1700 nM. Besides, the solubility result in data set [3] is “Insoluble”. Further, in data set [4], the half-maximal cytotoxic concentration (CC50) at 72 h is greater than 31300 nM. Further, the results for the selectivity ratio in data set [6] and in data set [5] were greater than 18.4 and greater than 313, respectively.

Regarding `COc1ccccc1C#Cc1cc(Cl)cn2c([N+](=O)[O-])c(CS(=O)(=O)c3ccccc3)nc12`, the solubility result in data set [3] is given as “Insoluble”. Also, the half-maximal cytotoxic concentration (CC50) at 72 h in data set [4] is greater than 3900 nM.

`Nc1c(CS(=O)(=O)c2ccccc2)nc2c(C#CCCO)cc(Cl)cn12`: the EC50 is 6800 nM in data set [1] and greater than 62500 nM in data set [2]. Also, the solubility result in data set [3] is recorded as “Insoluble”. Further, the CC50 at 72 h in data set [4] was greater than 62500 nM. The selectivity ratio in data set [5] is greater than 9.2.

Take `O=[N+]([O-])c1c(CS(=O)(=O)c2ccccc2)nc2c(C#Cc3ccc(F)cc3)cc(Cl)cn12`: the solubility entry in data set [3] was “Insoluble”. Besides, the CC50 at 72 h in data set [4] was greater than 3900 nM.

With `CC(C)(O)C#Cc1cc(Cl)cn2c([N+](=O)[O-])c(CS(=O)(=O)c3ccccc3)nc12`, the values for the EC50 in data set [1] and in data set [2] were 120 nM and 3000 nM, respectively. For the same compound, the solubility result in data set [3] was “Insoluble”. The CC50 at 72 h in data set [4] was greater than 62500 nM. The figures for the selectivity ratio in data set [6] and in data set [5] were greater than 20.8 and greater than 521, respectively.

As for `Nc1ccc(C#Cc2cc(Cl)cn3c([N+](=O)[O-])c(CS(=O)(=O)c4ccccc4)nc23)cc1`, in data set [3], the solubility result is listed as “Insoluble”. Further, in data set [4], the CC50 at 72 h was greater than 3900 nM.

On to `O=[N+]([O-])c1c(CS(=O)(=O)c2ccccc2)nc2c(C#Cc3cccnc3)cc(Cl)cn12`, for which the solubility entry in data set [3] is on record as “Insoluble”. Also, in data set [4], the CC50 at 72 h was greater than 3900 nM.

As for `O=C(Cn1ccnc1[N+](=O)[O-])NCc1ccccc1` [BENZNIDAZOLE], the CC50 in data set [7] was greater than 200000 nM.

For the compound `COc1cccc2c1C(=O)c1c(O)c3c(c(O)c1C2=O)C[C@@](O)(C(=O)CO)C[C@@H]3O[C@H]1C[C@H](N)[C@H](O)[C@H](C)O1` [DOXORUBICIN], the 50% cytotoxic concentration (CC50) in data set [7] was determined as 700 nM.

For the compound `NCCCC(N)(C(=O)O)C(F)F` (stereo unspecified) [EFLORNITHINE], the CC50 at 72 h in data set [4] was greater than 100000 nM. Also, the selectivity ratio in data set [5] was greater than 7.5.

Take `CSc1ccc(OCc2ncc([N+](=O)[O-])n2C)cc1` [FEXINIDAZOLE]: the results for the EC50 in data set [1] and in data set [2] were 600 nM and 1200 nM, respectively. The CC50 in data set [7] is greater than 200000 nM.

`CCCCCCCCCCCCCCCCOP(=O)([O-])OCC[N+](C)(C)C` [MILTEFOSINE]: the CC50 in data set [7] was 35000 nM.

In turn, `CC1CS(=O)(=O)CCN1/N=C/c1ccc([N+](=O)[O-])o1` (stereo unspecified) [NIFURTIMOX] came in with an EC50 in data set [1] of 2600 nM. For the same compound, the CC50 at 72 h in data set [4] turned out to be 45200 nM. The selectivity ratio in data set [5] worked out at 17.4.

Consider `Cc1ccc(C(=O)Nc2ccc(S(=O)(=O)O)c3cc(S(=O)(=O)O)cc(S(=O)(=O)O)c23)cc1NC(=O)c1cccc(NC(=O)Nc2cccc(C(=O)Nc3cc(C(=O)Nc4ccc(S(=O)(=O)O)c5cc(S(=O)(=O)O)cc(S(=O)(=O)O)c45)ccc3C)c2)c1` [SURAMIN], for which the CC50 at 72 h in data set [4] is greater than 100000 nM.

The term EC50 denotes the concentration at which the effect is half-maximal. What is called CC50 is the concentration giving 50% cytotoxicity.
